Test in all cases: competitive ABPP of PAFAH2 versus anti-target hydrolases – cell lysate, fluorescence, gel-based ABPP, BW5147 T-cell proteome, powder samples, late-stage follow-up (AID 504513);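 note: 0% = DMSO-only band intensity and 100% = blank gel background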
For test [1], the system named is ESD. To be noted: BW5147 mouse T-cell proteome, FP-Rh gel ABPP, stronger effect = higher value. Summed up:
(§1)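 Assay system: murine BW5147 T-cell soluble lysate, PAFAH2 and anti-target serine hydrolases / Quantity: 1 mg/mL soluble protein / Schedule: 30 min compound, 30 min probe at 25 °C / Also added: FP-Rh probe at 2 µM / Controls: DMSO high, gel background low / Signal: in-gel fluorescence of probe-labelled bands, integrated optical density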

For test [2], the target named is Platelet-activating factor acetylhydrolase 2, cytoplasmic (Mus musculus) (UniProt Q8VDG7). To be noted: FP-Rh gel ABPP, stronger effect = higher value. Summed up: as §1
Sequence of Platelet-activating factor acetylhydrolase 2, cytoplasmic (Mus musculus) (Q8VDG7 whole entry, looked up): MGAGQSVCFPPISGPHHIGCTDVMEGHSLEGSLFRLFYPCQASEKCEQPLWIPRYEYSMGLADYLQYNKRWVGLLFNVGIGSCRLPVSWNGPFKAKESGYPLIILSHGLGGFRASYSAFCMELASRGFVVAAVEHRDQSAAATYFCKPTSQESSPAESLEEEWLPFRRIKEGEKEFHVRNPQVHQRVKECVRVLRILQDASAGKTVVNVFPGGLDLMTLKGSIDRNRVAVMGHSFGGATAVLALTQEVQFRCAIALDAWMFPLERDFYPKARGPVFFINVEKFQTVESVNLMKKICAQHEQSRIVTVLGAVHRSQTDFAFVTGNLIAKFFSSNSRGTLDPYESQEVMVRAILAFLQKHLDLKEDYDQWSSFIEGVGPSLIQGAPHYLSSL
In test [3] the test system is ABHD11. To be noted: BW5147 mouse T-cell proteome, FP-Rh gel ABPP, stronger effect = higher value. Summed up:
as §1

Test [4] concerns APEH. To be noted: BW5147 mouse T-cell proteome, FP-Rh gel ABPP, stronger effect = higher value. Summed up:
as §1

Test [5] concerns LYPLA1. To be noted: BW5147 mouse T-cell proteome, FP-Rh gel ABPP, stronger effect = higher value. Summed up: as §1

Structures are written as SMILES. Calls of active or inactive are those of the source.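 Rule for the calls: active = PAFAH2 inhibition at least 50% at 0.2 µM with under 50% on each related off-target enzyme; inactive = the rest, including PAFAH2 hits that also hit off-targets.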

As usually defined, the inhibition is the percentage by which the read-out fell short of the control.

For the compound `O=C(N1CCOCC1)n1ncc(-c2cc(F)cc(F)c2)n1`, the inhibition is 50% (inactive) in test [1] (at 1 µM); 0% in test [1] (inhibition, at 0.02 µM); 25% in test [1] (inhibition, at 0.2 µM); 100% in test [2] (PAFAH2, at 1 µM); 0% in test [2] (PAFAH2, inhibition, at 0.02 µM); 100% in test [2] (PAFAH2, inhibition, at 0.2 µM). The inhibition in test [3] (at 1 µM) was 100%; in test [3] (inhibition, at 0.02 µM), 50%; in test [3] (inhibition, at 0.2 µM), 100%; in test [4] (at 1 µM), 100%; in test [4] (inhibition, at 0.02 µM), 0%; in test [4] (inhibition, at 0.2 µM), 100%. Also, the inhibition in test [5] (at 1 µM) was 0% (inactive); in test [5] (inhibition, at 0.02 µM) it was 0%; in test [5] (inhibition, at 0.2 µM), 0%.

For `O=C(N(c1ccccc1)c1ccccc1)n1ccnn1`, the inhibition is 0% (inactive) in test [1] (at 1 µM); 0% in test [1] (inhibition, at 0.02 µM); 0% in test [1] (inhibition, at 0.2 µM); 0% (inactive) in test [2] (PAFAH2, at 1 µM); 0% in test [2] (PAFAH2, inhibition, at 0.02 µM); 0% in test [2] (PAFAH2, inhibition, at 0.2 µM). Moreover, the inhibition is 100% in test [3] (at 1 µM); 0% in test [3] (inhibition, at 0.02 µM); 50% in test [3] (inhibition, at 0.2 µM); 0% (inactive) in test [4] (at 1 µM); 0% in test [4] (inhibition, at 0.02 µM); 0% in test [4] (inhibition, at 0.2 µM). Further, the inhibition in test [5] (at 1 µM) was 0% (inactive); in test [5] (inhibition, at 0.02 µM), 0%; in test [5] (inhibition, at 0.2 µM), 0%.

On to `O=C(N1CCOCC1)n1ccnn1`, for which the inhibition in test [1] (at 1 µM) is 0% (inactive); in test [1] (inhibition, at 0.02 µM), 0%; in test [1] (inhibition, at 0.2 µM), 0%; in test [2] (PAFAH2, at 1 µM) it was 100% (inactive); in test [2] (PAFAH2, inhibition, at 0.02 µM), 0%; in test [2] (PAFAH2, inhibition, at 0.2 µM), 0%. For the same compound, the inhibition in test [3] (at 1 µM) is 100%; in test [3] (inhibition, at 0.02 µM) it was 0%; in test [3] (inhibition, at 0.2 µM), 50%; in test [4] (at 1 µM), 0% (inactive); in test [4] (inhibition, at 0.02 µM), 0%; in test [4] (inhibition, at 0.2 µM) it was 0%. For the same compound, the inhibition in test [5] (at 1 µM) is 0% (inactive); in test [5] (inhibition, at 0.02 µM) it was 0%; in test [5] (inhibition, at 0.2 µM) it was 0%.

With `O=C(N1CCCC1)n1ccnn1`, the inhibition is 0% (inactive) in test [1] (at 1 µM); 0% in test [1] (inhibition, at 0.02 µM); 0% in test [1] (inhibition, at 0.2 µM); 100% (inactive) in test [2] (PAFAH2, at 1 µM); 0% in test [2] (PAFAH2, inhibition, at 0.02 µM); 0% in test [2] (PAFAH2, inhibition, at 0.2 µM). Further, the inhibition in test [3] (at 1 µM) was 100% (inactive); in test [3] (inhibition, at 0.02 µM), 0%; in test [3] (inhibition, at 0.2 µM), 0%; in test [4] (at 1 µM), 100% (inactive); in test [4] (inhibition, at 0.02 µM) it was 0%; in test [4] (inhibition, at 0.2 µM), 0%. The inhibition in test [5] (at 1 µM) was 100% (inactive); in test [5] (inhibition, at 0.02 µM), 0%; in test [5] (inhibition, at 0.2 µM), 0%.

For `CN1CCN(C(=O)n2ccnn2)CC1`, the inhibition in test [1] (at 1 µM) is 0% (inactive); in test [1] (inhibition, at 0.02 µM), 0%; in test [1] (inhibition, at 0.2 µM), 0%; in test [2] (PAFAH2, at 1 µM), 0% (inactive); in test [2] (PAFAH2, inhibition, at 0.02 µM), 0%; in test [2] (PAFAH2, inhibition, at 0.2 µM), 0%. For the same compound, the inhibition in test [3] (at 1 µM) is 50% (inactive); in test [3] (inhibition, at 0.02 µM), 0%; in test [3] (inhibition, at 0.2 µM) it was 0%; in test [4] (at 1 µM), 0% (inactive); in test [4] (inhibition, at 0.02 µM), 0%; in test [4] (inhibition, at 0.2 µM), 0%. Further, the inhibition is 0% (inactive) in test [5] (at 1 µM); 0% in test [5] (inhibition, at 0.02 µM); 0% in test [5] (inhibition, at 0.2 µM).

For `O=C(N1CCCC1)n1ncc(-c2ccc(-c3ccccc3)cc2)n1`, the inhibition in test [1] (at 1 µM) was 0% (inactive); in test [1] (inhibition, at 0.02 µM), 0%; in test [1] (inhibition, at 0.2 µM), 0%; in test [2] (PAFAH2, at 1 µM), 100%; in test [2] (PAFAH2, inhibition, at 0.02 µM), 100%; in test [2] (PAFAH2, inhibition, at 0.2 µM), 100%. Besides, the inhibition in test [3] (at 1 µM) is 0% (inactive); in test [3] (inhibition, at 0.02 µM) it was 0%; in test [3] (inhibition, at 0.2 µM) it was 0%; in test [4] (at 1 µM), 0% (inactive); in test [4] (inhibition, at 0.02 µM), 0%; in test [4] (inhibition, at 0.2 µM), 0%. The inhibition is 0% (inactive) in test [5] (at 1 µM); 0% in test [5] (inhibition, at 0.02 µM); 0% in test [5] (inhibition, at 0.2 µM).

Take `O=C(N1CCOCC1)n1ncc(C(O)(c2ccccc2)c2ccccc2)n1`: the inhibition in test [1] (at 1 µM) was 0% (inactive); in test [1] (inhibition, at 0.02 µM) it was 0%; in test [1] (inhibition, at 0.2 µM), 0%; in test [2] (PAFAH2, at 1 µM), 50%; in test [2] (PAFAH2, inhibition, at 0.02 µM) it was 0%; in test [2] (PAFAH2, inhibition, at 0.2 µM) it was 50%. Besides, the inhibition was 100% in test [3] (at 1 µM); 25% in test [3] (inhibition, at 0.02 µM); 100% in test [3] (inhibition, at 0.2 µM); 0% (inactive) in test [4] (at 1 µM); 0% in test [4] (inhibition, at 0.02 µM); 0% in test [4] (inhibition, at 0.2 µM). In addition, the inhibition in test [5] (at 1 µM) is 0% (inactive); in test [5] (inhibition, at 0.02 µM) it was 0%; in test [5] (inhibition, at 0.2 µM), 0%.
